“And” between values parts separate entries of the source, which are not always exact repeats. Equal entries are not always repeated.
Tested on: HEK-293T
Assay: Multiplex assay against HEK293T
Assay type: toxicity, cell-based
Details: human, number of replicates 2
In short: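 With compound added, live cells were imaged on a CQ1 microscope at 37°C and 5% CO2; staining with Hoechst33342, BioTracker Green Microtubule Cytoskeleton Dye, MitoTracker Red and Annexin V Alexa Fluor 680 had been done at seeding. The CellPathfinder machine-learning gating scheme split cells into Hoechst high-intensity objects or normal cells, normal cells into healthy, pyknosed or fragmented nuclei, and pyknosed cells into mitotic or apoptotic. The tubulin, mitochondrial-mass and membrane-permeability phenotypes are per cents of healthy-nucleus cells.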

[1] = 12 h, 1 µM, compound concentration 1 uM
[2] = 12 h, 10 µM, compound concentration 10 uM
[3] = 24 h, 1 µM, compound concentration 1 uM
[4] = 24 h, 10 µM, compound concentration 10 uM
[5] = 48 h, 1 µM, compound concentration 1 uM
[6] = 48 h, 10 µM, compound concentration 10 uM

With `CC(C)N(CCCCOCC(=O)NS(C)(=O)=O)c1cnc(-c2ccccc2)c(-c2ccccc2)n1` [SELEXIPAG] the “Population Apoptotic (%)” value [1] was 50% and 55%, the “Population Fragmented Nuclei (%)” value [1] was 3% and 4% and the “Population Healthy Nuclei (%)” value [1] was 81% and 80%. For the same compound, the “Population Hoechst High Intensity Objects (%)” value [1] was 8% and 6%, the “Population Membrane Permeable-Phenotype (%)” value [1] was 2% and the “Population Mitochondria Different-Phenotype (%)” value [1] was 17% and 14%. The “Population Mitotic Cells (%)” value [1] was 49% and 44%, the “Population Normal (%)” value [1] was 91% and 93% and the “Population Pyknosed Nuclei (%)” value [1] was 14% and 15%. For the same compound, the “Population Tubulin-Different-Phenotype (%)” value [1] was 52% and 41%, the “Total Cell Count” value [1] was 669 and 660 and the “Population Apoptotic (%)” value [2] was 58% and 64%. The “Population Fragmented Nuclei (%)” value [2] was 5% and 6%, the “Population Healthy Nuclei (%)” value [2] was 80% and 81% and the “Population Hoechst High Intensity Objects (%)” value [2] was 9% and 10%. For the same compound, the “Population Membrane Permeable-Phenotype (%)” value [2] was 1% and 0%, the “Population Mitochondria Different-Phenotype (%)” value [2] was 14% and 15% and the “Population Mitotic Cells (%)” value [2] was 41% and 35%. The “Population Normal (%)” value [2] was 90% and 89%, the “Population Pyknosed Nuclei (%)” value [2] was 14% and 11% and the “Population Tubulin-Different-Phenotype (%)” value [2] was 51% and 44%. The “Total Cell Count” value [2] was 616 and 713, the “Population Apoptotic (%)” value [3] was 46% and 55% and the “Population Fragmented Nuclei (%)” value [3] was 6% and 7%. For the same compound, the “Population Healthy Nuclei (%)” value [3] was 83% and 81%, the “Population Hoechst High Intensity Objects (%)” value [3] was 7% and 8% and the “Population Membrane Permeable-Phenotype (%)” value [3] was 2% and 1%. For the same compound, the “Population Mitochondria Different-Phenotype (%)” value [3] was 4% and 3%, the “Population Mitotic Cells (%)” value [3] was 53% and 45% and the “Population Normal (%)” value [3] was 92% and 91%. The “Population Pyknosed Nuclei (%)” value [3] was 9% and 11%, the “Population Tubulin-Different-Phenotype (%)” value [3] was 27% and 22% and the “Total Cell Count” value [3] was 1034 and 989. For the same compound, the “Population Apoptotic (%)” value [4] was 50% and 54%, the “Population Fragmented Nuclei (%)” value [4] was 13% and 7% and the “Population Healthy Nuclei (%)” value [4] was 77% and 82%. The “Population Hoechst High Intensity Objects (%)” value [4] was 10% and 9%, the “Population Membrane Permeable-Phenotype (%)” value [4] was 2% and 1% and the “Population Mitochondria Different-Phenotype (%)” value [4] was 2% and 5%. For the same compound, the “Population Mitotic Cells (%)” value [4] was 50% and 45%, the “Population Normal (%)” value [4] was 89% and 90% and the “Population Pyknosed Nuclei (%)” value [4] was 8% and 9%. The “Population Tubulin-Different-Phenotype (%)” value [4] was 13% and 24%, the “Total Cell Count” value [4] was 1214 and 906 and the “Population Apoptotic (%)” value [5] was 13% and 14%. The “Population Fragmented Nuclei (%)” value [5] was 12% and 10%, the “Population Healthy Nuclei (%)” value [5] was 83% and 86% and the “Population Hoechst High Intensity Objects (%)” value [5] was 8%. The “Population Membrane Permeable-Phenotype (%)” value [5] was 4% and 5%, the “Population Mitochondria Different-Phenotype (%)” value [5] was 0% and the “Population Mitotic Cells (%)” value [5] was 86% and 85%. The “Population Normal (%)” value [5] was 91%, the “Population Pyknosed Nuclei (%)” value [5] was 3% and the “Population Tubulin-Different-Phenotype (%)” value [5] was 7%. For the same compound, the “Total Cell Count” value [5] was 2736 and 2374, the “Population Apoptotic (%)” value [6] was 25% and 19% and the “Population Fragmented Nuclei (%)” value [6] was 25% and 22%. For the same compound, the “Population Healthy Nuclei (%)” value [6] was 71% and 75%, the “Population Hoechst High Intensity Objects (%)” value [6] was 9% and the “Population Membrane Permeable-Phenotype (%)” value [6] was 5% and 7%. For the same compound, the “Population Mitochondria Different-Phenotype (%)” value [6] was 0%, the “Population Mitotic Cells (%)” value [6] was 74% and 80% and the “Population Normal (%)” value [6] was 90%. The “Population Pyknosed Nuclei (%)” value [6] was 2%, the “Population Tubulin-Different-Phenotype (%)” value [6] was 8% and 13% and the “Total Cell Count” value [6] was 3157 and 2195.

In the case of `Cc1c(C(=O)Nc2ccc(N3C[C@@H](C)O[C@@H](C)C3)nc2)cccc1-c1ccc(OC(F)(F)F)cc1` [SONIDEGIB], the “Population Apoptotic (%)” value [1] is reported as 36% and 33%, the “Population Fragmented Nuclei (%)” value [1] is reported as 3% and the “Population Healthy Nuclei (%)” value [1] is reported as 85% and 86%. The “Population Hoechst High Intensity Objects (%)” value [1] was 3% and 6%, the “Population Membrane Permeable-Phenotype (%)” value [1] was 3% and the “Population Mitochondria Different-Phenotype (%)” value [1] was 12%. The “Population Mitotic Cells (%)” value [1] was 63% and 66%, the “Population Normal (%)” value [1] was 96% and 93% and the “Population Pyknosed Nuclei (%)” value [1] was 11% and 9%. For the same compound, the “Population Tubulin-Different-Phenotype (%)” value [1] was 43% and 46%, the “Total Cell Count” value [1] was 668 and 769 and the “Population Apoptotic (%)” value [2] was 55% and 57%. The “Population Fragmented Nuclei (%)” value [2] was 3% and 4%, the “Population Healthy Nuclei (%)” value [2] was 84% and 85% and the “Population Hoechst High Intensity Objects (%)” value [2] was 7% and 10%. The “Population Membrane Permeable-Phenotype (%)” value [2] was 3% and 1%, the “Population Mitochondria Different-Phenotype (%)” value [2] was 18% and 15% and the “Population Mitotic Cells (%)” value [2] was 44% and 42%. For the same compound, the “Population Normal (%)” value [2] was 92% and 89%, the “Population Pyknosed Nuclei (%)” value [2] was 11% and 10% and the “Population Tubulin-Different-Phenotype (%)” value [2] was 56% and 45%. For the same compound, the “Total Cell Count” value [2] was 652 and 496, the “Population Apoptotic (%)” value [3] was 39% and 27% and the “Population Fragmented Nuclei (%)” value [3] was 3% and 4%. The “Population Healthy Nuclei (%)” value [3] was 90% and 89%, the “Population Hoechst High Intensity Objects (%)” value [3] was 6% and 7% and the “Population Membrane Permeable-Phenotype (%)” value [3] was 3% and 2%. The “Population Mitochondria Different-Phenotype (%)” value [3] was 5% and 3%, the “Population Mitotic Cells (%)” value [3] was 60% and 72% and the “Population Normal (%)” value [3] was 93% and 92%. For the same compound, the “Population Pyknosed Nuclei (%)” value [3] was 6% and 5%, the “Population Tubulin-Different-Phenotype (%)” value [3] was 30% and 33% and the “Total Cell Count” value [3] was 984 and 1195. For the same compound, the “Population Apoptotic (%)” value [4] was 53% and 55%, the “Population Fragmented Nuclei (%)” value [4] was 6% and 7% and the “Population Healthy Nuclei (%)” value [4] was 83%. The “Population Hoechst High Intensity Objects (%)” value [4] was 6% and 8%, the “Population Membrane Permeable-Phenotype (%)” value [4] was 3% and the “Population Mitochondria Different-Phenotype (%)” value [4] was 5%. For the same compound, the “Population Mitotic Cells (%)” value [4] was 46% and 45%, the “Population Normal (%)” value [4] was 93% and 91% and the “Population Pyknosed Nuclei (%)” value [4] was 9%. For the same compound, the “Population Tubulin-Different-Phenotype (%)” value [4] was 30% and 28%, the “Total Cell Count” value [4] was 975 and 681 and the “Population Apoptotic (%)” value [5] was 17% and 12%. For the same compound, the “Population Fragmented Nuclei (%)” value [5] was 12%, the “Population Healthy Nuclei (%)” value [5] was 84% and the “Population Hoechst High Intensity Objects (%)” value [5] was 7% and 10%. For the same compound, the “Population Membrane Permeable-Phenotype (%)” value [5] was 5% and 4%, the “Population Mitochondria Different-Phenotype (%)” value [5] was 0% and the “Population Mitotic Cells (%)” value [5] was 82% and 87%. For the same compound, the “Population Normal (%)” value [5] was 92% and 89%, the “Population Pyknosed Nuclei (%)” value [5] was 3% and the “Population Tubulin-Different-Phenotype (%)” value [5] was 12% and 15%. For the same compound, the “Total Cell Count” value [5] was 2699 and 2880, the “Population Apoptotic (%)” value [6] was 14% and 19% and the “Population Fragmented Nuclei (%)” value [6] was 13% and 10%. The “Population Healthy Nuclei (%)” value [6] was 83% and 86%, the “Population Hoechst High Intensity Objects (%)” value [6] was 8% and 7% and the “Population Membrane Permeable-Phenotype (%)” value [6] was 4% and 5%. The “Population Mitochondria Different-Phenotype (%)” value [6] was 0%, the “Population Mitotic Cells (%)” value [6] was 85% and 80% and the “Population Normal (%)” value [6] was 91% and 92%. The “Population Pyknosed Nuclei (%)” value [6] was 2% and 3%, the “Population Tubulin-Different-Phenotype (%)” value [6] was 12% and 8% and the “Total Cell Count” value [6] was 2536 and 1733.
